# High-throughput results as filed in PubChem.
# An excerpt weighted towards active compounds, which were near 1.9% of everything screened.
# VIM-2 inh: VIM-2 metallo-beta-lactamase inhibitors, primary screen, biochemical, epi-absorbance readout, Pseudomonas aeruginosa enzyme; 290,000 tested, 0.89% active; purified VIM-2, nitrocefin hydrolysis, epi-absorbance fluorescence; inhibition, % at 5.6 µM;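 active means inhibition above the mean of all tested compounds plus 3 SD, cutoff set per screening run, cut at about 7.5% in these data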;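 further: red hydrolysis product quenches plate fluorescence so inhibitors raise well fluorescence; 0% = enzyme with DMSO and 100% = DMSO without enzyme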
# pCIP destab: p/CIP-EGFP fusion destabilizers, primary screen, fluorescence, F442A cells; 290,000 tested, 0.01% active; 16 h; decrease of EGFP signal, % at 10 µM; Q05BA5;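 active means EGFP signal decrease of at least 30% at 10 µM or well 3 SD below plate mean, unless failing retest; inactive means the rest, including hits failing retest or dose response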
# Target sequence (Q05BA5 1-1403): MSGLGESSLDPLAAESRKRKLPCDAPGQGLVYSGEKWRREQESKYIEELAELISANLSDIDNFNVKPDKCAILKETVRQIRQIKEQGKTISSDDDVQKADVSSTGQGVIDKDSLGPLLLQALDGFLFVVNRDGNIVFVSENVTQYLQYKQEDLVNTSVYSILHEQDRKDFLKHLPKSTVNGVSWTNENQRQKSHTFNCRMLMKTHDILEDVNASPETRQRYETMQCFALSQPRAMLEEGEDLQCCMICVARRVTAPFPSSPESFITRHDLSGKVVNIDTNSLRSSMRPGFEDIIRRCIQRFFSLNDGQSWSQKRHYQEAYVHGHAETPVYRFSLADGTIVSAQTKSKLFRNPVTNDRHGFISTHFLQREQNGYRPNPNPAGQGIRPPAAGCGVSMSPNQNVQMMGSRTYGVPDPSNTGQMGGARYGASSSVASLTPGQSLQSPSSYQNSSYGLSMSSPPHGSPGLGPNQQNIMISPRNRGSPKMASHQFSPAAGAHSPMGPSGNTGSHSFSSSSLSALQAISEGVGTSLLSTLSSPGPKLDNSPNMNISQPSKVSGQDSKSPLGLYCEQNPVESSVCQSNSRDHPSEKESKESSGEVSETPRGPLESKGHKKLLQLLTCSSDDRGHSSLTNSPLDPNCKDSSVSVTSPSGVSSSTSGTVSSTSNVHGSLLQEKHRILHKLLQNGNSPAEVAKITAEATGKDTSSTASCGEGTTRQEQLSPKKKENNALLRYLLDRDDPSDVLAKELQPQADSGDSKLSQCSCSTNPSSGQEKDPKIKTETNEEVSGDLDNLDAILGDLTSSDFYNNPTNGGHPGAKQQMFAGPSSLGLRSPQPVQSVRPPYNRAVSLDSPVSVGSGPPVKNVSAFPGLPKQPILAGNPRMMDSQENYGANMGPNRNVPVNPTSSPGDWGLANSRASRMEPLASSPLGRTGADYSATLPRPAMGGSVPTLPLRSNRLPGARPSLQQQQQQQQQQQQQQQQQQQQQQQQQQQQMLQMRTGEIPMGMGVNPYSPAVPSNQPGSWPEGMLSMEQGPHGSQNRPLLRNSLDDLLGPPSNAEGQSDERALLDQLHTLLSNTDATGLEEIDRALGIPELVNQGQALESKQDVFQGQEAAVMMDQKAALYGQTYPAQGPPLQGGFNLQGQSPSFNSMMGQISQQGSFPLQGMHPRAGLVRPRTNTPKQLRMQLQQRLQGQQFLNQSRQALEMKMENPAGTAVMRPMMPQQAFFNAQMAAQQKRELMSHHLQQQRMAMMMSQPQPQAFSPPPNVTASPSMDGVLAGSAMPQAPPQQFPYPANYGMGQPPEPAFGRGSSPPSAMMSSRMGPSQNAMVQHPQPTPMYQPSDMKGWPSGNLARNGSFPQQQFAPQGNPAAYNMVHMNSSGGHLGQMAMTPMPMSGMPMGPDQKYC
# CTSL1 counter: Fasciola hepatica cathepsin L1 inhibitors, primary screen, counter-screen for PFM18AAP inhibitor project, biochemical, QFRET, fluorogenic peptide substrate; recombinant F. hepatica cathepsin L1, Z-Leu-Arg-MCA fluorescence; inhibition, % at 5.96 µM; 300,000 tested, 0.49% active; AID 1906, 2009;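 active means inhibition above the mean of all tested compounds plus 3 SD, set per screening campaign, cut at about 17% in these data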;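 further: 0% = plate median of test compound wells and 100% = 1 µM Z-Phe-Ala-diazomethylketone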
# IMP-1 inh-1: IMP-1 metallo-beta-lactamase inhibitors, primary screen, biochemical, epi-absorbance readout, Pseudomonas aeruginosa enzyme; 290,000 tested, 0.45% active; metallo-beta-lactamase IMP-1 (Pseudomonas aeruginosa); AID 1556, 2009; inhibition, % at 5.6 µM; purified IMP-1, nitrocefin hydrolysis, epi-absorbance fluorescence;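 active means inhibition above the mean plus 3 SD of all compounds in the same screening run, cut at about 4.5% in these data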;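 further: 0% = IMP-1 with DMSO and 100% = DMSO wells lacking enzyme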
#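 System – purified recombinant IMP-1 beta-lactamase · Input – IMP-1 dispensed at 0.2 nM · Timing – 15 min preincubation plus 25 min reaction at 25 °C · Signal – Epi-absorbance fluorescence, 480 nm excitation, 530 nm emission · Measure – percent IMP-1 inhibition derived from blank-referenced optical density · Controls – Enzyme-plus-DMSO low control, enzyme-free DMSO high control · Replication – singlicate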
# UBC9 SUMO inh: inhibitors of in vitro SUMOylation cascade, primary screen, biochemical, HTRF, uHTS; SUMO-conjugating enzyme UBC9 (Homo sapiens), P63279; HTRF SUMOylation assay, SAE1/SAE2 + UBC9; inhibition, % at 35 µM; 290,000 tested, 0.36% active; AID 2006, 2009; in the data active means inhibition above about 50%, passing the limit was not always enough
# T cell HTS: modulators of CD8 T cell-vesicle binding, primary screen, mouse 2C CD8+ T cells, flow cytometry | 2C CD8+ T cell-vesicle binding; hits give low values | response (vesicle binding), % at 7 µM | 330,000 tested, 0.068% active | AID 2052, 2009;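 active means response, share of CD8 T cells binding vesicles, and their 90th percentile fluorescence all below set limits, cut at about 80% in these data, passing the limit was not always enough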;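 further: values below 100% mean blocked vesicle binding to the CD8+ T cells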
#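 Test system: purified 2C TCR transgenic mouse naive CD8+ T cells. Probe or stimulus: QL9-peptide-loaded Drosophila micro-vesicles bearing Ld, ICAM-1 and B7-1. Incubation: binding step 1.5 h, 37 °C, antibody labelling 20 min, ice. Measured by: flow cytometry of vesicle-bound cells.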
# IMP-1 inh-2: IMP-1 metallo-beta-lactamase inhibitors, confirmation, selectivity assay for selective VIM-2 inhibitor project, biochemical, epi-absorbance readout, triplicate; shares compounds with VIM-2 inh; purified IMP-1, nitrocefin hydrolysis, epi-absorbance fluorescence; inhibition, % at 5.6 µM; 1,300 tested, under 10 active; AID 1856, 2009; call rule not given here;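 further: 0% = enzyme with vehicle and 100% = vehicle without enzyme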
# VIM-2 FRET inh: VIM-2 inhibitors in FRET format, confirmation, artefact control for selective VIM-2 inhibitor project, biochemical, epi-absorbance artifact exclusion. shares compounds with VIM-2 inh. purified VIM-2, CCF2 FRET substrate hydrolysis. inhibition, % at 5.6 µM. 1,300 tested, 23% active. AID 1857, 2009;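 active means inhibition above the mean of all tested compounds plus 3 SD, cut at about 19% in these data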;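 further: 0% = VIM-2 plus DMSO and 100% = no enzyme wells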
# TEM-1 inh: TEM-1 serine beta-lactamase inhibitors, counter-screen for VIM-2 inhibitor project, biochemical, epi-absorbance, HTS; Purified TEM-1, nitrocefin hydrolysis, epi-absorbance fluorescence; AID 1866, 2009; 1,300 tested, 3% active; shares compounds with VIM-2 inh; inhibition, % at 5.6 µM;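 active means inhibition above that campaign's mean inhibition plus 3 SD, cut at about 0.46% in these data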;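 further: 0% = TEM-1 with DMSO and 100% = TEM-1 with 100 µM potassium clavulanate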
# VIM-2 inh conf: VIM-2 metallo-beta-lactamase inhibitors, confirmation, biochemical, epi-absorbance, hits shared with IMP-1 screen; shares compounds with VIM-2 inh; purified VIM-2, nitrocefin hydrolysis; inhibition, % at 5.6 µM; 1,300 tested, 96% active;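 active means inhibition of the VIM-2 beta-lactamase enzyme above about 11% from the earlier first-round screen, limit read from the data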;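 further: 0% = VIM-2 with DMSO and 100% = buffer wells without enzyme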
# Starred values were filed as active, the others as inactive; i = inactive; nt = no result shown.
SMILES,VIM-2 inh,pCIP destab,CTSL1 counter,IMP-1 inh-1,UBC9 SUMO inh,T cell HTS,IMP-1 inh-2,VIM-2 FRET inh,TEM-1 inh,VIM-2 inh conf
COc1ccc2c(c1OC)c(=O)n1c3ccc(OC(C)C(=O)NCCN4CCOCC4)cc3c3ccnc2c31 (stereo not given),18*,-3,7,0,29,332,-1,-5,-9,26*
COc1ccccc1-n1c(-c2ccco2)n[nH]c1=S,22*,-2,-1,-1,2,185,-3,44*,-8,28*
O=C(CSc1nnc(NC(=O)c2cccc(F)c2)s1)NCC1CCCO1 (stereo not given),17*,-2,1,-1,13,336,-2,26*,-5,15*
CCCn1c(C(C)Nc2nc(-c3ccc(C)cc3)cs2)nc2ccccc21 (stereo not given),-2,2,0,-2,-13,598,nt,nt,nt,nt
Cc1nn2c(NCCCN(C)C)c3c(nc2c1-c1ccccc1)CCCC3,45*,-7,1,-1,3,216,-2,0,-6,53*
COc1ccc(CN2CC(C(=O)NCCCN3CCCCCC3)CC2=O)cc1 (stereo not given),0,9,0,-3,-6,210,nt,nt,nt,nt
CCN1CCN(Cc2cc(=O)oc3cc4c(cc23)CCC4)CC1,13*,-7,2,-4,15,244,-3,-5,-3,31*
CCCc1cc(=O)oc2c(C)c(OCC(=O)N3CCC[C@@H]3C(=O)O)ccc12,23*,-9,-1,-4,2,351,-2,41*,-5,24*
Cc1cccc(N2C(=O)c3ccccc3C2=O)n1,0,-2,4,-1,8,199,nt,nt,nt,nt
COc1cccc(-n2c(CCn3nc(C)c([N+](=O)[O-])c3C)n[nH]c2=S)c1,14*,-1,-1,-3,-4,238,-3,38*,-4,25*
CCCNC(=O)Cn1c(=O)oc2cc(S(=O)(=O)N3CCCC3)ccc21,-6,-11,-6,-3,14,433,nt,nt,nt,nt
CCCCC1=CC2=C(c3ccco3)C(=O)C(C)(OC(=O)c3ccc(OC)cc3)C(=O)C2=CN1C1CCCCC1 (stereo not given),nt,2,8,nt,28,184,nt,nt,nt,nt
Cc1cccc(C(=O)c2ccccc2C(=O)O)c1O,22*,-6,0,0,0,314,-3,30*,-6,17*
N#CCSc1nc2cc(C(=O)N3CCC(C(N)=O)CC3)ccc2c2nc3ccccc3n12,24*,-27,4,-1,15,330,-2,1,-4,40*
Oc1ccc(CCNc2c3ccccc3nc3ccccc23)cc1O,17*,3,-1,-5,16,377,-4,0,-6,21*
Cn1nnnc1SCC(=O)Nc1ncc(Cl)cc1Cl,nt,nt,-1,nt,nt,587,nt,nt,nt,nt
Cc1c(CC(=O)O)c(=O)oc2c(C)c3occ(-c4ccccc4)c3cc12,15*,8,-4,1,24,372,1,2,-10,21*
CC(C)NC(=S)NC(c1ccccc1)(c1ccccc1)c1ccccc1,-1,6,-6,0,-1,190,nt,nt,nt,nt
CCCC(N)CCCCCC(=O)O (stereo not given),-1,-13,nt,-3,-10,nt,nt,nt,nt,nt
C[C@H](NC(=O)c1ccc2ccccc2c1)C(=O)N1CCC2(CC1)NCCc1[nH]cnc12,-1,-5,-3,-1,nt,392,nt,nt,nt,nt
Nc1nccnc1C(=O)OCC(=O)NC1CCCc2ccccc21 (stereo not given),nt,nt,nt,nt,nt,161,nt,nt,nt,nt
Cc1cccc(C(=O)Nc2nnc(SCC(=O)NCc3ccco3)s2)c1,18*,-17,1,-1,11,i,-3,37*,-7,24*
Cc1ccc(O)c(NC(=O)c2ccc3c(c2)C(=O)N(Cc2ccco2)C3=O)c1,-1,-6,6,0,21,i,nt,nt,nt,nt
CC(=O)Cn1cnc2c(sc3nc(C)cc(C)c32)c1=O,14*,-12,-6,-3,8,134,-3,-2,-5,17*
CSc1ccc(/C=C2\C(=N)N3N=C(CC(=O)N4CCOCC4)SC3=NC2=O)cc1,-3,-8,-4,-3,6,390,nt,nt,nt,nt
SMILES,VIM-2 inh,pCIP destab,CTSL1 counter,IMP-1 inh-1,UBC9 SUMO inh,T cell HTS,IMP-1 inh-2,VIM-2 FRET inh,TEM-1 inh,VIM-2 inh conf
COc1ccc(S(=O)(=O)NCc2ccc(C(=O)NCc3cccnc3)cc2)cc1,-2,-5,0,-4,11,645,nt,nt,nt,nt
C=CCC1NS(=O)(=O)OCC1C(C)C (stereo not given),0,-4,-1,-1,9,838,nt,nt,nt,nt
COc1ccc2nc(C)cc(Nc3ccc(N4CCN(C)CC4)cc3)c2c1,90*,4,3,-2,6,211,-3,-5,-5,91*
c1ccc2c(c1)oc1c(NCCCn3ccnc3)ncnc12,56*,8,-7,-1,20,143,-4,-7,-7,60*
COc1ccc(Nc2c3c(nc4ccccc24)CCC3)c(OC)c1,19*,-5,1,0,12,263,-5,-3,-8,22*
CN(CC(=O)Nc1cccc(F)c1)C(=O)c1ccc(NC2CC2)c([N+](=O)[O-])c1,nt,nt,5,nt,nt,386,nt,nt,nt,nt
S=c1[nH]nc(-c2ccco2)n1-c1cccc2ccccc12,19*,-3,8,-7,4,139,-2,49*,-8,32*
CCOC(=O)c1c(NC(C)=O)sc2c(OCCN(CC)CC)c(Br)ccc12,4,-17,0,-2,12,349,nt,nt,nt,nt
